Laboratory results: article PMC8640676 (Journal of Pesticide Science, 2021)

Legend:
[1] = molecular target: T1, protoporphyrinogen oxidase (PPO) (Mus musculus, UniProt P51175); experiment: PPO-inhibition assay, mouse liver mitochondrial fraction; assay type: biochemical
T1 sequence (P51175 1-477): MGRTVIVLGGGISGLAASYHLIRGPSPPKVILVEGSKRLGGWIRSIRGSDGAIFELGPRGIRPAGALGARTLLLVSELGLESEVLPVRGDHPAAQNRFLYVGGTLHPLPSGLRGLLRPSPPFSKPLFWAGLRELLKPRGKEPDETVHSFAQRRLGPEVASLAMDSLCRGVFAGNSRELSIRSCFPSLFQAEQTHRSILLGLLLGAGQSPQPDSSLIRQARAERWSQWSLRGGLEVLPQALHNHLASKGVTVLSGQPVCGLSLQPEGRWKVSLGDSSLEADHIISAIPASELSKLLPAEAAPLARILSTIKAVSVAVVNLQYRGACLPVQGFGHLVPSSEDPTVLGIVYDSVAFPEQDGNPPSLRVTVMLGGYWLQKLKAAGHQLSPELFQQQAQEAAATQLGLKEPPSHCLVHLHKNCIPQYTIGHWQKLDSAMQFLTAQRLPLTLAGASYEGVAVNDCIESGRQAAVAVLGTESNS
Method in brief: (§1)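 Liver mitochondria came from pooled SD rats and humans, or were freshly kit-isolated from Crl:CD1 mice and TOYO beagles. They were used at 0.2 mg protein/mL in 100 mM Tris-HCl pH 7.5 with 0.1% Triton-X, 1 mM EDTA and 40 mM ascorbate, preincubated 10 min at 37°C, then given 0.5 µM protoporphyrinogen IX. PPIX fluorescence (ex 410/em 630 nm) was read for 60 min at 37°C. Heat-killed mitochondria gave the background, and IC50 came from 4-parameter fits over 3 runs.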

[2] = Toxicokinetics in plasma, dog 90-day study; assay type: in vivo; conditions: dog plasma, 90-day oral capsule administration
[3] = 90-day subchronic toxicity study with epyrifenacil in mice; assay type: in vivo; conditions: Crl:CD1(ICR), mouse, in vivo, oral
Method in brief: (§2)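 Crl:CD1(ICR) mice, 10 per sex per group, had free access to diet containing 0 (basal diet), 5, 25 or 100 ppm for 90 consecutive days. TK satellite groups held 24 mice per sex. The study was run to test guidelines under GLP.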

Crl:CD1(ICR) mice = experiment: as above; assay type: in vivo; conditions: mouse, 90-day study
Method in brief: as §2

[4] = Incubation of epyrifenacil without microsomal fractions; assay type: in vitro ADME; conditions: 30 min of incubation
[5] = In vitro metabolism study in liver microsomes; assay type: in vitro ADME; conditions: mouse liver microsomes, 10 µM, NADPH, 37°C
[6] = Toxicokinetics in plasma, mouse 90-day study; assay type: in vivo; conditions: mice, 90-day dietary administration (data not shown)
[7] = 90-day subchronic toxicity study with epyrifenacil in rats; assay type: in vivo, rat; conditions: Crl:CD(SD), rat, in vivo, oral
Method in brief: (§3)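 Crl:CD(SD) rats, 10 per sex per group, had free access to diet containing 0 (basal diet), 50, 300 or 800 ppm for 90 consecutive days. TK satellite groups held 4 rats per sex. The study was run to test guidelines under GLP.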

Crl:CD(SD) rats = experiment: as above; assay type: in vivo, rat
Method in brief: as §3

[8] = In vitro metabolism study in liver microsomes; assay type: in vitro ADME; conditions: rat liver microsomes, 10 µM, NADPH, 37°C
[9] = Toxicokinetics in plasma, rat 90-day study; assay type: in vivo; conditions: rats, 90-day dietary administration (data not shown)
[10] = In vitro metabolism study in liver microsomes; assay type: in vitro ADME; conditions: human liver microsomes, 10 µM, NADPH, 37°C
[11] = molecular target: T2, protoporphyrinogen oxidase (PPO) (Homo sapiens, UniProt P50336); experiment: PPO-inhibition assay, human liver mitochondrial fraction; assay type: biochemical
T2 sequence (P50336 1-477): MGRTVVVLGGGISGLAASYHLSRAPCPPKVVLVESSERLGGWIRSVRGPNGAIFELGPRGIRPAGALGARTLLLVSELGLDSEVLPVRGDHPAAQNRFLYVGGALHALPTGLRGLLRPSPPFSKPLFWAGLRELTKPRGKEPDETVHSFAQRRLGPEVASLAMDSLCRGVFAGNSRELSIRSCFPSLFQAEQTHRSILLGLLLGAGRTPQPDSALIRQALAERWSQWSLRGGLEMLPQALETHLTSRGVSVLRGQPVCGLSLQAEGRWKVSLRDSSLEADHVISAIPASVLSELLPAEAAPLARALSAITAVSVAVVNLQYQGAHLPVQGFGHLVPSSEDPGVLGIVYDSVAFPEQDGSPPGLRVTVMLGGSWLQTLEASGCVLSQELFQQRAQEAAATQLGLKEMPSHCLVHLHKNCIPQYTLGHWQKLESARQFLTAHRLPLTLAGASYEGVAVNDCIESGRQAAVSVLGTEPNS
Method in brief: as §1

[12] = 90-day subchronic toxicity study with epyrifenacil in dogs; assay type: in vivo, dog; conditions: beagle, dog, in vivo, oral
Method in brief: (§4)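 Beagles, 4 per sex per group, were dosed orally with gelatin capsules at 0, 100, 300 or 1000 mg/kg/day for 90 consecutive days. The study was run to test guidelines under GLP.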

Beagle dogs = experiment: as above; assay type: in vivo, dog
Method in brief: as §4

[13] = molecular target: T3, protoporphyrinogen oxidase (PPO) (Rattus norvegicus, UniProt D3ZVN7); experiment: PPO-inhibition assay, rat liver mitochondrial fraction; assay type: biochemical
T3 sequence (D3ZVN7 1-488): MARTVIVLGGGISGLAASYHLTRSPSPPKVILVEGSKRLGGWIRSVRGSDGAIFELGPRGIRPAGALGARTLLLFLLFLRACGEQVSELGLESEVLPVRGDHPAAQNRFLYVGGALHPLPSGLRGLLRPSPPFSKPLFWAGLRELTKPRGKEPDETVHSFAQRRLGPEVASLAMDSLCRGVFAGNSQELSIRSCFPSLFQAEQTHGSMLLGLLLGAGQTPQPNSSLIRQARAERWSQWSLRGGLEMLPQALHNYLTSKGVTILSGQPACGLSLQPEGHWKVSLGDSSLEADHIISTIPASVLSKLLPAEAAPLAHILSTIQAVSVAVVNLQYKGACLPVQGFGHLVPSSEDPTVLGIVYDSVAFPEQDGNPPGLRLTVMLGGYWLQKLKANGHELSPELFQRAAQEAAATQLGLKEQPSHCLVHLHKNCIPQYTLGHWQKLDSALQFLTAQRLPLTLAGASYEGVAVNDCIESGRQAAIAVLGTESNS
Method in brief: as §1

[14] = molecular target: T4, protoporphyrinogen oxidase (PPO) (Canis lupus familiaris, UniProt A0A8I3Q7Z3); experiment: PPO-inhibition assay, dog liver mitochondrial fraction; assay type: biochemical
T4 sequence (A0A8I3Q7Z3 1-480): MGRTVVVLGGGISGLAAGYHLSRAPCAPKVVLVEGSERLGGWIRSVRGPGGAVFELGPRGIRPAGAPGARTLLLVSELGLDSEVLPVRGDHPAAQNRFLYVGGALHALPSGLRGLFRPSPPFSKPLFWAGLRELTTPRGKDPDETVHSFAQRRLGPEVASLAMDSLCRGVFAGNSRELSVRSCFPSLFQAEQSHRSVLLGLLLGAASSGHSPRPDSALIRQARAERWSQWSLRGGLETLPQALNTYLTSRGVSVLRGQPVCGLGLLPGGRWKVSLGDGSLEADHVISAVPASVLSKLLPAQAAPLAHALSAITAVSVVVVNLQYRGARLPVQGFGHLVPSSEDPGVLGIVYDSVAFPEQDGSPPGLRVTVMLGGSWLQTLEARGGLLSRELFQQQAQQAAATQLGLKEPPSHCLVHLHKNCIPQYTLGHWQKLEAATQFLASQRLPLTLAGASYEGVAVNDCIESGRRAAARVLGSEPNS
Method in brief: as §1

With `CCOC(=O)COc1ncccc1Oc1cc(-n2c(=O)cc(C(F)(F)F)n(C)c2=O)c(F)cc1Cl` [epyrifenacil, ethyl[(3-{2-chloro-4-fluoro-5-[3-methyl-2,6-dioxo-4-(trifluoromethyl)-3,6-dihydropyrimidin-1(2H)-yl]phenoxy}pyridin-2-yl)oxy]acetate] the IC50 [1] was 2.2 ± 0.03 nM, the “Parent epyrifenacil detected in plasma” value [2] was “not more than 0.04 µg/mL” and the NOAEL at 90 days ([3]; female) was 4.1 mg/kg/day. For the same compound, the NOAEL at 90 days ([3]; male) was 0.7 mg/kg/day, the Major adverse findings (Crl:CD1(ICR) mice) was “Hepatocyte injury caused by porphyrin accumulation, hepatocellular hypertrophy, anemia” and the Non-enzymatic degradation [4] was “did not present any degradants”. For the same compound, the “Time within which epyrifenacil almost disappeared” value [5] was ≤ 5 min, the “Parent epyrifenacil detected in plasma” value [6] was “no measurable amount” and the NOAEL at 90 days ([7]; female) was 19 mg/kg/day. The NOAEL at 90 days ([7]; male) was 3 mg/kg/day, the “NOAEL, fold change vs. corresponding mouse value” (Crl:CD(SD) rats; female rats vs female mice) was 4.6 fold and the “NOAEL, fold change vs. corresponding mouse value” (Crl:CD(SD) rats; male rats vs male mice) was 4.3 fold. The Major adverse findings (Crl:CD(SD) rats; rat, 90-day study) was “Hepatocyte injury caused by porphyrin accumulation, hepatocellular hypertrophy, anemia”, the “Time within which epyrifenacil almost disappeared” value [8] was ≤ 5 min and the “Parent epyrifenacil detected in plasma” value [9] was “no measurable amount”. The “Time within which epyrifenacil almost disappeared” value [10] was ≤ 5 min, the IC50 [11] was 10.2 ± 0.66 nM and the NOAEL at 90 days ([12]; female) was 300 mg/kg/day. The NOAEL at 90 days ([12]; male) was 100 mg/kg/day, the Major adverse findings (Beagle dogs; dog, 90-day study) was “Increased glycogen associated with increased ALP, anemia” and the “NOAEL, fold change vs. corresponding mouse value” (Beagle dogs; female dogs vs female mice) was 73 fold. For the same compound, the “NOAEL, fold change vs. corresponding mouse value” (Beagle dogs; male dogs vs male mice) was 143 fold, the IC50 [13] was 2.6 ± 0.05 nM and the IC50 [14] was 7.6 ± 0.18 nM.
